Laboratory results reported in the M2OR odorant receptor database.
Numbering of substitutions follows the chain as printed.

What was measured:
Conditions in all cases: stereoisomer not certain
OR4KH = tested on: T1, OR4KH
T1 sequence (whole entry): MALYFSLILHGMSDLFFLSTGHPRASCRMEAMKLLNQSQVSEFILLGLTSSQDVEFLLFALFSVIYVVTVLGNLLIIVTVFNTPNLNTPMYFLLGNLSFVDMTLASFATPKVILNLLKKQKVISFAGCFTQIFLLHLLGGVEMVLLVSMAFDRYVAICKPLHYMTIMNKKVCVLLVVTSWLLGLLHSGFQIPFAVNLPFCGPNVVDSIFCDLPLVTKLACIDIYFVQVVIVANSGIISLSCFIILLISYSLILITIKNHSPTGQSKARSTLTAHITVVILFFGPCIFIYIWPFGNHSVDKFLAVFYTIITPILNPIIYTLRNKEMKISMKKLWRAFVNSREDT
Outline: (§1)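 Each entry records the cell line, G-protein, co-transfected protein and tags used. Methods varied with the source, often transient luciferase assays in mammalian cell lines. A receptor–molecule pair is called responsive (active) if the original authors judged its signal statistically different from baseline and non-responsive (inactive) otherwise.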

OR4L1 (Homo sapiens) = biological target: T2, OR4L1 (Homo sapiens) (UniProt Q8NH43)
T2 sequence (whole entry): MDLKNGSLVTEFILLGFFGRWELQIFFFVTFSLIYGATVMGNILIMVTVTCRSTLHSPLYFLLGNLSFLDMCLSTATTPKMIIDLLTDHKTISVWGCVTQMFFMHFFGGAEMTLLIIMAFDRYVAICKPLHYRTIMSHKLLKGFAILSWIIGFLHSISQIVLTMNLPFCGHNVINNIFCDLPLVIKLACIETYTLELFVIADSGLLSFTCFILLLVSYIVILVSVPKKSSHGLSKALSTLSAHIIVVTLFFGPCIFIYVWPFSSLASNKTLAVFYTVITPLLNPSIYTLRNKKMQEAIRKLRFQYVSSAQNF
Outline: as §1

OR4L1 = tested on: T3, OR4L1
T3 sequence (whole entry): T2 sequence (whole entry) with R52S
Outline: as §1

OR4M1 (Homo sapiens) = biological target: T4, OR4M1 (Homo sapiens) (UniProt Q8NGD0)
T4 sequence (whole entry): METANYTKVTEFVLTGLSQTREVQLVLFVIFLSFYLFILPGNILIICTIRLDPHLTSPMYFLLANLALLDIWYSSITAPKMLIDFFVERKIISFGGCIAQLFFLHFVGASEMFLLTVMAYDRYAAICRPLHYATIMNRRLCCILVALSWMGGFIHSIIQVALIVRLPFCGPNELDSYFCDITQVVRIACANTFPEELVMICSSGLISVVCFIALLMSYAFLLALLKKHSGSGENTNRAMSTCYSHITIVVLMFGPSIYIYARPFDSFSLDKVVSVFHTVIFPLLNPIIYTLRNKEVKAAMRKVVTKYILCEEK
Outline: as §1

OR4M1 H277N V279L L284H = tested on: T5, OR4M1 H277N V279L L284H
T5 sequence (whole entry): T4 sequence (whole entry) with H277N, V279L, L284H
Outline: as §1

OR4M2 (Homo sapiens) = biological target: T6, OR4M2 (Homo sapiens) (UniProt Q8NGB6)
T6 sequence (whole entry): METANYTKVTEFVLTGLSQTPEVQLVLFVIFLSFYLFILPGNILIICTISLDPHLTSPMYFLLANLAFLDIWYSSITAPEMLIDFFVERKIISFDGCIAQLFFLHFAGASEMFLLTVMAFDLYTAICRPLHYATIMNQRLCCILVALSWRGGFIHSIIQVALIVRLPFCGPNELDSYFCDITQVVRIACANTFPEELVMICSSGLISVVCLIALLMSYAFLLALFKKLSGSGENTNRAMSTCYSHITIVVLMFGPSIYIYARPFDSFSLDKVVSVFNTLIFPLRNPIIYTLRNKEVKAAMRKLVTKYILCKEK
Outline: as §1

OR4N2 (Homo sapiens) = biological target: T7, OR4N2 (Homo sapiens) (UniProt Q8NGD1)
T7 sequence (whole entry): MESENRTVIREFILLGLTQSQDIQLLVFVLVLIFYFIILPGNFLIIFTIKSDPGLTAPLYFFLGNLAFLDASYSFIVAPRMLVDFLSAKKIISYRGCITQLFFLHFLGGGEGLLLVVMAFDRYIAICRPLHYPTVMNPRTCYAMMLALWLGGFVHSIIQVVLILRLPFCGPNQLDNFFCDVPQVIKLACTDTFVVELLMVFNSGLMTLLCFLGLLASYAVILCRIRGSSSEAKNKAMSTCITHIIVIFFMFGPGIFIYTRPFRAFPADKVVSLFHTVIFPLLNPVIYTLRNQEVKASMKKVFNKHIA
Outline: as §1

OR4N2 A57V I76T = tested on: T8, OR4N2 A57V I76T
T8 sequence (whole entry): T7 sequence (whole entry) with A57V, I76T
Outline: as §1

OR4N2 R260C F279L R290H = tested on: T9, OR4N2 R260C F279L R290H
T9 sequence (whole entry): T7 sequence (whole entry) with R260C, F279L, R290H
Outline: as §1

OR4N2 [1] = tested on: T10, OR4N2
T10 sequence (whole entry): T7 sequence (whole entry) with I76T
Outline: as §1

OR4N4 (Homo sapiens) = biological target: T11, OR4N4 (Homo sapiens) (UniProt Q8N0Y3)
T11 sequence (whole entry): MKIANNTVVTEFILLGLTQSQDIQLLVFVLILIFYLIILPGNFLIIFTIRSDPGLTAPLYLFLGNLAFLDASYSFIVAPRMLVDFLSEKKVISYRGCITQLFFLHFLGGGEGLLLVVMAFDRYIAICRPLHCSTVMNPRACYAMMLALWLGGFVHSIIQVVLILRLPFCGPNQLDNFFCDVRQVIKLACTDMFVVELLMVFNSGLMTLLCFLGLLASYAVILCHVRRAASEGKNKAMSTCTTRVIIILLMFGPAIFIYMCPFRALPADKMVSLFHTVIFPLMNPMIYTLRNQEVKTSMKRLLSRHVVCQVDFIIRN
Outline: as §1

OR4N5 (Homo sapiens) = biological target: T12, OR4N5 (Homo sapiens) (UniProt Q8IXE1)
T12 sequence (whole entry): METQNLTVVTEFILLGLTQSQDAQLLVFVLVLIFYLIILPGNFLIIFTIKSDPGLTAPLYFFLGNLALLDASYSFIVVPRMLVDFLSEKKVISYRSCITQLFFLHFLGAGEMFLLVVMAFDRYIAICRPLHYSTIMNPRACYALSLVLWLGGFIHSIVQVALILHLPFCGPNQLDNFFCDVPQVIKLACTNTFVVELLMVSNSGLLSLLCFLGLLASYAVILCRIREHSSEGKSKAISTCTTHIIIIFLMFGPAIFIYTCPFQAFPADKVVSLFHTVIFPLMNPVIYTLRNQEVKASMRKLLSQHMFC
Outline: as §1

OR4P4 (Homo sapiens) = biological target: T13, OR4P4 (Homo sapiens) (UniProt Q8NGL7)
T13 sequence (whole entry): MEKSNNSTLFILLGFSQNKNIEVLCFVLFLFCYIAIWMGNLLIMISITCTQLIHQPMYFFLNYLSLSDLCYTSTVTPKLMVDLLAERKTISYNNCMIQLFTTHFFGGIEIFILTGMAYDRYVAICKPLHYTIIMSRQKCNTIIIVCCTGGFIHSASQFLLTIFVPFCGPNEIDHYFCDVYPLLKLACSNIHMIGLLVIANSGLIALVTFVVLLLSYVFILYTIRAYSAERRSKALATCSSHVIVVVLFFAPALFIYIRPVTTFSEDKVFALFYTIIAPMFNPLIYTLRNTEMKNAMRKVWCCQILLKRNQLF
Outline: as §1

OR4Q3 (Homo sapiens) = biological target: T14, OR4Q3 (Homo sapiens) (UniProt Q8NH05)
T14 sequence (whole entry): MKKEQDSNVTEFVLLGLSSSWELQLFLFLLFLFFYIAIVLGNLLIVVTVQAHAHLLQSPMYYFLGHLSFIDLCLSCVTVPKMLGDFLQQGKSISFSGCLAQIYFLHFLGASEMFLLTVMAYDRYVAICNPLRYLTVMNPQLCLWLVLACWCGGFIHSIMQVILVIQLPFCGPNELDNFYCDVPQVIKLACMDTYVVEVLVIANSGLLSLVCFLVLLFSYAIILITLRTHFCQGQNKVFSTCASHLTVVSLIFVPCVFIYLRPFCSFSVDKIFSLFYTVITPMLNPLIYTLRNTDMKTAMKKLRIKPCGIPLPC
Outline: as §1

OR4Q3 T135A = tested on: T15, OR4Q3 T135A
T15 sequence (whole entry): T14 sequence (whole entry) with T135A
Outline: as §1

OR4S1 (Homo sapiens) = biological target: T16, OR4S1 (Homo sapiens) (UniProt Q8NGB4)
T16 sequence (whole entry): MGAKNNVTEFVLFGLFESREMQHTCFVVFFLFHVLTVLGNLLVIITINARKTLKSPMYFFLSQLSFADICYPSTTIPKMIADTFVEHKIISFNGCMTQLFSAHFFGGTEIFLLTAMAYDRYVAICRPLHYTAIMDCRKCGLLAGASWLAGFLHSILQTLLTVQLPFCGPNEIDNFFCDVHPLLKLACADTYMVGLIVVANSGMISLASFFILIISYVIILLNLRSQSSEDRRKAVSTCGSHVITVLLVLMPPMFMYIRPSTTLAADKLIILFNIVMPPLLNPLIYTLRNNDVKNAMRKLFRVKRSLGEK
Outline: as §1

OR4N2 [2] = tested on: OR4N2; remark: listed apart in the source
Outline: as §1
Target sequence in this assay (as listed by the source): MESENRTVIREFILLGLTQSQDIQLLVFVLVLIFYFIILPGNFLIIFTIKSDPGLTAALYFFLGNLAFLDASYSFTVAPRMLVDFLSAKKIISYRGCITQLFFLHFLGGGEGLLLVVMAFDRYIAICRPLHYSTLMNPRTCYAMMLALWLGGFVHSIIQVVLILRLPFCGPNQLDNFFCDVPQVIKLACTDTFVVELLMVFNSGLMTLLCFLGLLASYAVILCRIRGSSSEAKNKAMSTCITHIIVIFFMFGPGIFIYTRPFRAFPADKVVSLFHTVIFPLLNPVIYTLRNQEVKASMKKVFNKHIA

Measured: odorant receptor agonist call

CCC1OC(C)=C(O)C1=O (configuration not stated)
not listed: OR4N2 [2]
inactive: all other assays above

CCCCCC(S)C(C)CO (configuration not stated)
inactive: OR4L1 (Homo sapiens) | OR4M1 (Homo sapiens) | OR4M2 (Homo sapiens) | OR4N2 (Homo sapiens) | OR4N4 (Homo sapiens) | OR4N5 (Homo sapiens) | OR4P4 (Homo sapiens) | OR4Q3 (Homo sapiens) | OR4S1 (Homo sapiens)

CCC(S)C(C)CO (configuration not stated)
inactive: OR4L1 (Homo sapiens) | OR4M1 (Homo sapiens) | OR4M2 (Homo sapiens) | OR4N2 (Homo sapiens) | OR4N4 (Homo sapiens) | OR4N5 (Homo sapiens) | OR4P4 (Homo sapiens) | OR4Q3 (Homo sapiens) | OR4S1 (Homo sapiens)

Cc1cnc(C)c(C)n1
not listed: OR4N2 [2]
inactive: all other assays above

CCC1OC(=O)C(O)=C1C (configuration not stated)
not listed: OR4N2 [2]
inactive: all other assays above

CCCCC(S)C(C)CO (configuration not stated)
inactive: OR4L1 (Homo sapiens) | OR4M1 (Homo sapiens) | OR4M2 (Homo sapiens) | OR4N2 (Homo sapiens) | OR4N4 (Homo sapiens) | OR4N5 (Homo sapiens) | OR4P4 (Homo sapiens) | OR4Q3 (Homo sapiens) | OR4S1 (Homo sapiens)

O=c1ccc2ccccc2o1
inactive: OR4N2 (Homo sapiens) | OR4N2 [2] | OR4N2 [1]

CC(CO)CS (configuration not stated)
inactive: OR4L1 (Homo sapiens) | OR4M1 (Homo sapiens) | OR4M2 (Homo sapiens) | OR4N2 (Homo sapiens) | OR4N4 (Homo sapiens) | OR4N5 (Homo sapiens) | OR4P4 (Homo sapiens) | OR4Q3 (Homo sapiens) | OR4S1 (Homo sapiens)

CCCCCCC=CCCC=O
not listed: OR4KH | OR4N2 [2]
inactive: all other assays above
